Compounds with a hit are over-represented: about 2.2% of the library has one in this group of screens.
IMP-1 inhibitor = IMP-1 metallo-beta-lactamase inhibitors, primary screen, biochemical, epi-absorbance readout, Pseudomonas aeruginosa enzyme. metallo-beta-lactamase IMP-1 (Pseudomonas aeruginosa). purified IMP-1, nitrocefin hydrolysis, epi-absorbance fluorescence. inhibition, % at 5.6 µM. hit rate 0.45% among 290,000. AID 1556, 2009;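 active = inhibition above the mean plus 3 SD of all compounds in the same screening run, cut at about 4.5% in these data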
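System – purified recombinant IMP-1 beta-lactamase · Input – IMP-1 dispensed at 0.2 nM · Timing – 15 min preincubation plus 25 min reaction at 25 °C · Signal – Epi-absorbance fluorescence, 480 nm excitation, 530 nm emission · Measure – percent IMP-1 inhibition derived from blank-referenced optical density · Controls – Enzyme-plus-DMSO low control, enzyme-free DMSO high control · Replication – singlicate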
PABP1 MLLE inh = inhibitors of PABP1 MLLE–PAM2 peptide binding, primary screen, biochemical, fluorescence polarization, FITC-PAM2, GST-MLLE; Polyadenylate-binding protein 1 (Homo sapiens), P11940; AID 588489, 2011; hit rate 0.36% among 360,000; inhibition, % at 20 µM; in the data active = inhibition above about 35%, passing the limit was not always enough
eIF4H FP inh = human eIF4H binding inhibitors, primary screen, translation initiation inhibitor project, biochemical, uHTS, fluorescence polarization; Eukaryotic translation initiation factor 4H (Homo sapiens), Q15056; eIF4H fluorescence polarization binding assay; inhibition, % at 35 µM; hit rate 0.94% among 290,000;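 note: calls also rest on retests at 20 µM and on dose response follow-up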
PABP polyA inh = PABP poly(A) RNA binding inhibitors, primary screen, biochemical, fluorescence polarization, uHTS | hit rate 1% among 290,000 | calls only at 35 µM;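 note: calls also rest on retests at 20 µM and on dose response follow-up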
VIM-2 inh = VIM-2 metallo-beta-lactamase inhibitors, primary screen, biochemical, epi-absorbance readout, Pseudomonas aeruginosa enzyme; purified VIM-2, nitrocefin hydrolysis, epi-absorbance fluorescence; inhibition, % at 5.6 µM; hit rate 0.89% among 290,000; AID 1527, 2009;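 active = inhibition above the mean of all tested compounds plus 3 SD, cutoff set per screening run, cut at about 7.5% in these data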;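 note: red hydrolysis product quenches plate fluorescence so inhibitors raise well fluorescence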
Large screens that a line does not name were inactive. Unless noted, the rule behind the calls is not given here.

CCOC(=O)c1cnc(-n2nc(C)cc2C)nc1NCCO	none
COc1cccc(NC(=O)COc2ccc(C(=S)N3CCN(C)CC3)cc2OC)c1	VIM-2 inh 8.3
CCCN1CCN(C(=O)Cn2nc(C)n3c(cc4c(OC)cccc43)c2=O)CC1	none (no result: IMP-1 inhibitor, eIF4H FP inh, PABP polyA inh, VIM-2 inh)
COc1ccc(CCN(C)C(=O)Cc2ccc(-c3ccccc3)cc2)cc1OC	IMP-1 inhibitor 8.5
Cc1ccc(S(=O)(=O)c2cc3c(=O)n4ccccc4nc3n(C)c2=N)cc1C	none (no result: eIF4H FP inh, PABP polyA inh)
O=C(C1COc2ccccc2O1)N1CCc2ccccc21 (stereo unspecified)	eIF4H FP inh 79
COc1ccccc1CNC(=O)CN1C(=O)c2cccc(N)c2C1=O	none
CC(Oc1ccccc1F)c1nnc(SCC(=O)NCc2ccc3c(c2)OCO3)o1 (stereo unspecified)	none (no result: IMP-1 inhibitor, eIF4H FP inh, PABP polyA inh, VIM-2 inh)
Nc1ccc2nn(-c3cccc4ccccc34)nc2c1	eIF4H FP inh 91
O=C(CCl)Nc1ccc(N=Nc2ccccc2)cc1	eIF4H FP inh active
CCOC(=O)c1sc(=S)n(C)c1NC(=O)c1ccccc1Cl	PABP1 MLLE inh 43
CCc1[nH]nc(C(=O)N2CCCC(CCC(=O)N3CCN(c4ccccn4)CC3)C2)c1C (stereo unspecified)	none
CCOC(=O)c1cc2c(=O)n3ccccc3nc2n(Cc2ccco2)c1=NC(=O)c1ccc(OC)cc1OC	none
Cc1cccc(Cc2nnc(CCC(=O)N(C)C3CCOC3)o2)c1 (stereo unspecified)	none
O=C(NC1CCCC1)c1cnn2c(C(F)(F)F)cc(-c3ccco3)nc12	VIM-2 inh 17
Cc1cc(C(=O)COC(=O)c2ccncc2)c(C)n1Cc1ccco1	eIF4H FP inh 55, PABP polyA inh active
Cc1cc(NC(=O)c2cc(-c3ccc(OC(C)C)cc3)nc3ccccc23)no1	none
CCCCOC(=O)c1ccc(N)cc1	eIF4H FP inh active, PABP polyA inh active
O=C(CN1C(=O)/C(=C\C=C\c2ccccc2)SC1=S)Nc1ccc(F)cc1	none
COc1cc(/C=N/NC(=O)c2cc(-c3ccco3)nc3ccccc23)cc(OC)c1O	eIF4H FP inh inconclusive, PABP polyA inh inconclusive
CC(=O)C[C@@H](O)CC(=O)[C@@H]1OC(=O)[C@@H](C)C/C=C\Cc2ccccc21	none (no result: IMP-1 inhibitor, eIF4H FP inh, PABP polyA inh, VIM-2 inh)
COC(=O)c1c(NC(=S)Nc2cc(OC)c(Cl)cc2OC)sc2c1CCCCC2	PABP1 MLLE inh 47
CCOc1ccc(Nc2cc(C)nc3nc(C)nn23)cc1	VIM-2 inh 8.4
O=C(O)C1Nc2c(Cl)cc(Cl)cc2C2C=CCC12 (stereo unspecified)	eIF4H FP inh 84, PABP polyA inh active
CC1=C(C#N)C(=O)NC(=O)/C1=C\c1ccc(-c2ccc(C)cc2[N+](=O)[O-])o1	eIF4H FP inh inconclusive
O=C(CCl)Nc1ccc(-c2ccccc2)cc1	none
COc1ccc(/C=N/Nc2cc(N3CCCC3)nc(N3CCCC3)n2)cc1	PABP1 MLLE inh 54
N#CCCN(C(=S)NC(=O)c1ccco1)c1ccccc1F	PABP1 MLLE inh 47
CC1=C(C(=O)Nc2cc(-c3cccc(F)c3)[nH]n2)C2(CCCCC2)OC1=O	eIF4H FP inh 55, PABP polyA inh active
COc1ccc2c(C)cc(SCC(=O)NC3CCCCC3)nc2c1	none (no result: IMP-1 inhibitor, eIF4H FP inh, PABP polyA inh, VIM-2 inh)
O=C(O)/C=C/c1ccc(O)c(O)c1	none
Cc1ccc(S(=O)(=O)CCC(=O)OCC(=O)NCC(=O)Nc2c(C)cc(C)cc2C)cc1	none (no result: IMP-1 inhibitor, eIF4H FP inh, PABP polyA inh, VIM-2 inh)
O=C(NCCCO)/C(=C/c1ccco1)NC(=O)c1ccc(Br)o1	eIF4H FP inh 58
CCC1CCCCN1CCCNC(=O)c1c(O)nc2c(C)cccn2c1=O (stereo unspecified)	VIM-2 inh 9.6
Cn1nc2c(c1C(=O)O)CCCC2	eIF4H FP inh 102, PABP polyA inh active
N=c1oc2ccc(Br)cc2cc1C(=O)NC1CCCCCC1	none
Cc1c(OCC(=O)C(C)(C)C)ccc2c3c(c(=O)oc12)CCCC3	none
COc1ccc(NC(=O)c2cccc(S(=O)(=O)N3CCOCC3)c2)cc1	none
On1c(-c2ccccc2)nc2ccc(Cl)cc21	IMP-1 inhibitor 5.2
COc1ccc(NC(=O)c2cc(-c3ccco3)nc3ccccc23)cc1S(=O)(=O)N1CCOCC1	PABP polyA inh active
CCc1ccccc1NC(=O)CCS(=O)(=O)c1ccc(C)cc1	none
O=C(COC(=O)CCN1C(=O)/C(=C\C=C\c2ccccc2)SC1=S)Nc1cc(F)ccc1F	IMP-1 inhibitor 7.9
CCOC(=O)c1c(N)sc2c1CCSC2	IMP-1 inhibitor 14, eIF4H FP inh 111, PABP polyA inh active
NCC1CC2c3ccccc3C1c1ccccc12 (stereo unspecified)	none
CCc1ccccc1OCC(=O)N(CC)CC(=O)NCc1ccc(F)cc1	eIF4H FP inh active, PABP polyA inh active
CCOC(=O)c1cc(-c2ccccc2)sc1NC(=O)C(C)N1C(=O)NC(C)(c2ccc(Cl)cc2)C1=O (stereo unspecified)	eIF4H FP inh active, PABP polyA inh active
Cc1cc(Nc2ccc(F)c(Cl)c2)n2nc(C)nc2n1	none
Cc1cc(C(=O)N2CCN(c3ccccc3Cl)CC2)c(C)o1	none (no result: IMP-1 inhibitor, eIF4H FP inh, PABP polyA inh, VIM-2 inh)
Cc1cccn2c(=O)c3cc(C(=O)NCc4ccco4)c(=N)n(CCc4ccccc4)c3nc12	none
O=Cc1cc2ccccc2nc1SCc1ccc(Cl)c(Cl)c1	IMP-1 inhibitor 4.7
Cc1cc2oc(=O)cc(CN3CCCCC3)c2cc1Cl	none (no result: IMP-1 inhibitor, eIF4H FP inh, PABP polyA inh, VIM-2 inh)
O=C1C(Cl)=C(N2CCCCC2)C(=O)C(Cl)=C1c1cnc(N2CCCCC2)s1	PABP1 MLLE inh 48, eIF4H FP inh inconclusive
CN(CC(=O)NCc1cccnc1)S(=O)(=O)c1ccc(F)cc1	none
O=C1N/C(=C/c2cccn2-c2ccccc2)C(=O)N1Cc1ccc(F)cc1	eIF4H FP inh active, PABP polyA inh active
CC(C)Oc1ccc(S(=O)(=O)N2CCOCC2)cc1NC(=O)Cc1cccs1	none (no result: IMP-1 inhibitor, eIF4H FP inh, PABP polyA inh, VIM-2 inh)
Cc1nn(CC(=O)NC2CCS(=O)(=O)C2)c(C)c1[N+](=O)[O-] (stereo unspecified)	none (no result: IMP-1 inhibitor, eIF4H FP inh, PABP polyA inh, VIM-2 inh)
Cc1cccc(-n2nnnc2SCC(=O)c2cc(C)n(CC3CCCO3)c2C)c1 (stereo unspecified)	eIF4H FP inh 53, PABP polyA inh active
COc1ccc(C(=S)Nc2ccc(C)cc2)cc1	PABP1 MLLE inh 40
COc1ccc(NC(=O)N(C)C[C@H]2Oc3ccc(NC(=O)Nc4c(C)noc4C)cc3C(=O)N([C@H](C)CO)C[C@@H]2C)cc1	none (no result: IMP-1 inhibitor, eIF4H FP inh, PABP polyA inh, VIM-2 inh)
N#Cc1ccc(OCC(=O)Nc2ccccc2NS(=O)(=O)c2cccs2)cc1	eIF4H FP inh 53, PABP polyA inh active
Cc1c2c(=O)n(-c3nc4ccccc4s3)nc-2cc(O)n1Cc1ccccc1	eIF4H FP inh 59.7, PABP polyA inh active
COc1ccc(-c2nnc3ccc(SCC(=O)N4CCOCC4)nn23)cc1	none (no result: IMP-1 inhibitor, VIM-2 inh)
CCOC(=O)C(=CNc1ccccc1Cl)C(=O)OCC	none
Cc1cc2cc(CNC(=O)Nc3ccccc3)ccc2[nH]1	none
Cn1nc2c(c1C(=O)N1CCCC(C(=O)c3cc(F)ccc3F)C1)CCCC2 (stereo unspecified)	none
CCOC(=O)C1(C)CCN1C(=O)c1ccccc1C(F)(F)F (stereo unspecified)	none (no result: IMP-1 inhibitor, eIF4H FP inh, PABP polyA inh, VIM-2 inh)

Assay outcomes: PubChem BioAssay, several laboratories
